Assays:
[1] = Inhibitory activity against human aminopeptidase P
[2] = target: Dipeptidyl peptidase 4 (Homo sapiens, UniProt P27487); assay: Inhibitory activity against human recombinant Dipeptidylpeptidase IV
In short: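 Human recombinant enzyme run in a fluorometric assay with Gly-Pro-AMC as substrate. Cleavage releases fluorescent 7-amino-4-methylcoumarin, which is read to give IC50 values.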

[3] = target: Dipeptidyl peptidase 2 (Homo sapiens, UniProt Q9UHL4); assay: Inhibitory activity against human quiescent cell proline dipeptidase
[4] = target: T1, Prolyl endopeptidase (Homo sapiens, UniProt P48147); assay: Inhibitory activity against human prolylendopeptidase
T1 sequence (P48147 whole entry): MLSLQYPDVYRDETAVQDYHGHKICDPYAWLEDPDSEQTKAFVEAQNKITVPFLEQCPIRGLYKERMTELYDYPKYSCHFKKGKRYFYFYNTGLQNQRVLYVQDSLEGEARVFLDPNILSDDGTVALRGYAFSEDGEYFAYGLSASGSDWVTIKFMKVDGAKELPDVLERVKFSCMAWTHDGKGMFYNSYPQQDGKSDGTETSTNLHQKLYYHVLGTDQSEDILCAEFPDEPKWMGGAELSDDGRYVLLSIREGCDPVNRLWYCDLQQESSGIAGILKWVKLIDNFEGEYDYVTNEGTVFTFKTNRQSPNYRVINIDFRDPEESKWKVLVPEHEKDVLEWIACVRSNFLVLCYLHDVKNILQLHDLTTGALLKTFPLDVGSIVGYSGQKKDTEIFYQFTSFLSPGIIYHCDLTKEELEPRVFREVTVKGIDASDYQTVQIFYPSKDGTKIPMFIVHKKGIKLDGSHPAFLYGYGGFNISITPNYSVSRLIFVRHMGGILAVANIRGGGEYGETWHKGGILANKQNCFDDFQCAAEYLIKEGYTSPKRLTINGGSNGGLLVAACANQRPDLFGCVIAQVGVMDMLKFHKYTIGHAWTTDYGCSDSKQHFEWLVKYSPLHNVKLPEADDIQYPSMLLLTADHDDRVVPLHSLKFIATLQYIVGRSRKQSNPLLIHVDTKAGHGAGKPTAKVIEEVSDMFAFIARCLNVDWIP

[5] = target: T1, Prolyl endopeptidase; assay: Inhibitory activity against human prolyl endopeptidase

Chain of Dipeptidyl peptidase 4 (P27487 whole entry): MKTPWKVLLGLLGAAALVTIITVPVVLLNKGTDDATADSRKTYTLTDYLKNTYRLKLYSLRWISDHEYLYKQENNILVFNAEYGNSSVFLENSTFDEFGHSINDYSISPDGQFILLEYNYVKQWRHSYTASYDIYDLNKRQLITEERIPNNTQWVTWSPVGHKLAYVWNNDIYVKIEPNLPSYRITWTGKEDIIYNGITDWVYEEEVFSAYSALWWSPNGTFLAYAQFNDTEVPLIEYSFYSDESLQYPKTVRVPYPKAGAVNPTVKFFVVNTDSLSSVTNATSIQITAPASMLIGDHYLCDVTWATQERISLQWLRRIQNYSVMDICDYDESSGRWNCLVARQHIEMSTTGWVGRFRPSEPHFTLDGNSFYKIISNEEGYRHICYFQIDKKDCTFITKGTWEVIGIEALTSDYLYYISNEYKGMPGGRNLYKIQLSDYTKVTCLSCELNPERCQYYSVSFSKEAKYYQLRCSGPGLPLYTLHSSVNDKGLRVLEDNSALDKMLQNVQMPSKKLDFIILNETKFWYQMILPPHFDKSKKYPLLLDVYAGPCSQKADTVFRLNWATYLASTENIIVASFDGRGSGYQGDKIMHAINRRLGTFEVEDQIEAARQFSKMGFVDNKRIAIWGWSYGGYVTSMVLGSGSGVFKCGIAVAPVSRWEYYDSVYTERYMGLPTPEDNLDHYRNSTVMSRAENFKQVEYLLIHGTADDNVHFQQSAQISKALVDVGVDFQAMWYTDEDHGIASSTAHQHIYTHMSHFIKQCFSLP

SMILES | IC50 [1] [nM] | IC50 [2] [nM] | IC50 [3] [nM] | IC50 [4] [nM] | IC50 [5] [nM]
COc1ccc(NC(=O)O[C@@H]2CCC[C@H]([C@H](N)C(=O)N3CCSC3)C2)cc1 | > 100000 | 83 | 220 | – | –
COC1=N[C@@H](C(C)C)C(OC)=NC1 | > 100000 | – | – | – | –
COC1=N[C@H]([C@@H]2CC[C@H](O)C2)C(OC)=N[C@H]1C(C)C | > 100000 | – | – | – | –
CS(=O)(=O)c1ccc(S(=O)(=O)N[C@H]2CC[C@H]([C@H](N)C(=O)N3CCCC3)C2)cc1 | > 100000 | 130 | 19000 | > 100000 | –
CS(=O)(=O)NCCS(=O)(=O)N[C@@H]1CC[C@@H]([C@H](N)C(=O)N2CCCC2)C1 | > 100000 | 71 | 21000 | – | > 100000
COC(=O)[C@@H](NC(=O)OCc1ccccc1)[C@@H]1CC[C@H](O)C1 | > 100000 | – | – | – | –
O=C(N[C@H](C(=O)N1CCCC1)[C@@H]1CC[C@@H](O)C1)OCc1ccccc1 | > 100000 | – | – | – | –
N[C@H](C(=O)N1CCCC1)[C@@H]1CC[C@@H](NS(=O)(=O)c2ccc(C(=O)O)cc2)C1 | > 100000 | 110 | 5000 | – | –
N[C@H](C(=O)N1CCCC1)[C@H]1CC[C@H](NS(=O)(=O)c2ccc(C(=O)O)cc2)C1 | > 100000 | 72 | 12000 | – | –
O=C(N[C@H](C(=O)N1CCCC1)[C@@H]1CC[C@@H](OC(=O)c2ccc([N+](=O)[O-])cc2)C1)OCc1ccccc1 | > 100000 | – | – | – | –
CS(=O)(=O)c1ccccc1S(=O)(=O)N[C@H]1CC[C@H]([C@H](N)C(=O)N2CCCC2)C1 | > 100000 | 150 | 1000 | > 100000 | –
N[C@H](C(=O)N1CCCC1)[C@H]1CC[C@H](NS(=O)(=O)c2ccc(S(N)(=O)=O)cc2)C1 | > 100000 | 83 | 22 | – | –
N[C@H](C(=O)N1CCCC1)[C@@H]1CC[C@@H](NS(=O)(=O)c2ccc(S(N)(=O)=O)cc2)C1 | > 100000 | 46 | 2300 | – | –
COC1=N[C@H](C(C)C)C(OC)=N[C@H]1[C@H]1CCCC(O)C1 (stereo not given in full) | > 100000 | – | – | – | –
N[C@H](C(=O)N1CCCC1)[C@H]1CC[C@H](OC(=O)Nc2ccc(I)cc2)C1 | > 100000 | 180 | 260 | – | –
CN(C)S(=O)(=O)c1ccc(S(=O)(=O)N[C@H]2CC[C@H]([C@H](N)C(=O)N3CCCC3)C2)cc1 | > 100000 | 110 | 53 | – | –
COc1ccc(NC(=O)O[C@@H]2CC[C@H]([C@H](N)C(=O)N3CCCC3)C2)cc1 | > 100000 | 1100 | 630 | – | –
CS(=O)(=O)c1ccc(S(=O)(=O)N[C@H]2CC[C@@H]([C@H](N)C(=O)N3CCCC3)C2)cc1 | > 100000 | 420 | 4000 | > 100000 | –
N[C@H](C(=O)N1CCCC1)[C@H]1CC[C@H](O)C1 | > 100000 | 840 | 46000 | > 100000 | –
COC1=N[C@H](C(C)C)C(OC)=N[C@H]1[C@H]1CCC(=O)C1 | > 100000 | – | – | – | –
N[C@H](C(=O)N1CCSC1)[C@H]1CC[C@@H](OC(=O)Nc2ccc(Cl)c(Cl)c2)C1 | > 100000 | 280 | 14 | – | –
N[C@H](C(=O)N1CCSC1)[C@H]1CC[C@H](NC(=O)c2cccc3ccccc23)C1 | > 100000 | 47 | 240 | 1400 | –
COC1=N[C@H](C(C)C)C(OC)=N[C@H]1[C@H]1CC[C@H](O)C1 | > 100000 | – | – | – | –
N[C@@H](C(=O)N1CCSC1)[C@H]1CC[C@@H](OC(=O)Nc2cccc3ccccc23)C1 | > 100000 | 1700 | 110 | – | –
CS(=O)(=O)c1ccc(S(=O)(=O)N[C@@H]2CC[C@@H]([C@H](N)C(=O)N3CCCC3)C2)cc1 | > 100000 | 13 | 1600 | > 100000 | –
COC(=O)[C@@H](NC(=O)OC(C)(C)C)[C@H]1CC[C@@H](O)C1 | > 100000 | – | – | – | –
N[C@H](C(=O)N1CCCC1)[C@H]1CC[C@@H](NS(=O)(=O)c2ccc(OC(F)(F)F)cc2)C1 | > 100000 | 550 | 750 | > 100000 | –
N[C@H](C(=O)N1CCCC1)[C@H]1CC[C@@H](NC(=O)c2cccc3ccccc23)C1 | > 100000 | 230 | 990 | – | –

SMILES | IC50 [1] [nM] | IC50 [2] [nM] | IC50 [3] [nM] | IC50 [4] [nM] | IC50 [5] [nM]
N[C@H](C(=O)N1CCSC1)[C@H]1CC[C@@H](OC(=O)Nc2cccc(F)c2)C1 | > 100000 | 210 | 75 | > 100000 | –
N[C@H](C(=O)N1CCCC1)[C@H]1CCC[C@H](OC(=O)Nc2ccc(I)cc2)C1 | > 100000 | 330 | 110 | > 100000 | –
O=C(N[C@H](C(=O)N1CCCC1)[C@@H]1CC[C@H](O)C1)OCc1ccccc1 | > 100000 | – | – | – | –
COc1ccc(NC(=O)O[C@H]2CCC[C@H]([C@H](N)C(=O)N3CCCC3)C2)cc1 | > 100000 | 480 | 780 | > 100000 | –
N[C@H](C(=O)N1CCCC1)[C@H]1CC[C@@H](OC(=O)Nc2ccc(I)cc2)C1 | > 100000 | 660 | 160 | – | –
COC1=N[C@H](C(C)C)C(OC)=N[C@H]1[C@H]1CC[C@@H](O)C1 | > 100000 | – | – | – | –
N[C@H](C(=O)N1CCCC1)[C@H]1CCC[C@@H](OC(=O)Nc2ccc(I)cc2)C1 | > 100000 | 110 | 420 | 27000 | –
N[C@H](C(=O)N1CCCC1)[C@@H]1CC[C@H](OC(=O)Nc2ccc(I)cc2)C1 | > 100000 | 670 | 250 | – | –
N[C@H](C(=O)N1CCCC1)[C@@H]1CC[C@@H](NS(=O)(=O)c2ccc(OC(F)(F)F)cc2)C1 | > 100000 | 170 | 1700 | > 100000 | –
N[C@H](C(=O)N1CCCC1)[C@H]1CC[C@@H](NC(=O)Nc2cccc3ccccc23)C1 | > 100000 | 110 | 270 | – | –
COc1ccc(NC(=O)O[C@H]2CC[C@H]([C@H](N)C(=O)N3CCCC3)C2)cc1 | > 100000 | 270 | 1400 | – | –
N[C@H](C(=O)N1CCCC1)[C@H]1CCC[C@H](O)C1 | > 100000 | 290 | 40000 | > 100000 | –
COc1ccc(NC(=O)O[C@H]2CCC[C@H]([C@H](N)C(=O)N3CCSC3)C2)cc1 | > 100000 | 420 | 440 | – | –
N[C@H](C(=O)N1CCCC1)[C@H]1CC[C@@H](OC(=O)Nc2ccccc2-c2ccccc2)C1 | > 100000 | 3900 | 870 | – | –
COC(=O)[C@H](NC(=O)OC(C)(C)C)[C@H]1CC[C@@H](O)C1 | > 100000 | – | – | – | –
COc1ccc(NC(=O)O[C@@H]2CCC[C@H]([C@H](N)C(=O)N3CCCC3)C2)cc1 | > 100000 | 180 | 2500 | > 100000 | –
N[C@H](C(=O)N1CCSC1)[C@H]1CC[C@H](NC(=O)Nc2cccc3ccccc23)C1 | > 100000 | 43 | 26 | 2100 | –
N[C@H](C(=O)N1CCCC1)[C@H]1CC[C@H](NS(=O)(=O)c2ccc(S(=O)(=O)C(F)(F)F)cc2)C1 | > 100000 | 220 | 110 | – | –
N[C@@H](C(=O)N1CCSC1)[C@H]1CC[C@@H](OC(=O)Nc2cccc(F)c2)C1 | > 100000 | 1200 | 540 | > 100000 | –
N[C@H](C(=O)N1CCCC1)[C@@H]1CC[C@H](NS(=O)(=O)c2ccc(S(N)(=O)=O)cc2)C1 | > 100000 | 250 | 3100 | – | –
N[C@H](C(=O)N1CCCC1)[C@@H]1CC[C@@H](NC(=O)Nc2cccc3ccccc23)C1 | > 100000 | 94 | 430 | – | –
N[C@H](C(=O)N1CCCC1)[C@@H]1CC[C@H](NC(=O)Nc2cccc3ccccc23)C1 | > 100000 | 440 | 1300 | – | –
COC(=O)[C@H](NC(=O)OCc1ccccc1)[C@@H]1CC[C@H](O)C1 | > 100000 | – | – | – | –
COc1ccc(NC(=O)O[C@@H]2CC[C@H]([C@H](N)C(=O)N3CCSC3)C2)cc1 | > 100000 | 240 | 43 | – | –
N[C@H](C(=O)N1CCCC1)[C@@H]1CC[C@@H](OC(=O)Nc2ccc(I)cc2)C1 | > 100000 | 110 | 820 | – | –
COC1=N[C@H](C(C)C)C(OC)=NC1 | > 100000 | – | – | – | –
CS(=O)(=O)NCCS(=O)(=O)N[C@H]1CC[C@H]([C@H](N)C(=O)N2CCCC2)C1 | > 100000 | 95 | 2000 | > 100000 | –
